Assay outcomes as filed in PubChem.
FGF22 binding: binders of recombinant human FGF22 by thermal shift. 340,000 compounds, 1.5% hits. AID 651658. SYPRO orange fluorescence; percent of sucrose octasulfate shift, DMSO zero. activity (Tm shift, normalised), % at 9.99 µM. Q9HCT0;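 active = mean Tm shift, scaled 0 neutral to 100 positive control, at about 1.3% or above, every replicate too, limit read from the data; inconclusive = no clear call, values can overlap the other calls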
Target sequence (Q9HCT0 whole entry, looked up): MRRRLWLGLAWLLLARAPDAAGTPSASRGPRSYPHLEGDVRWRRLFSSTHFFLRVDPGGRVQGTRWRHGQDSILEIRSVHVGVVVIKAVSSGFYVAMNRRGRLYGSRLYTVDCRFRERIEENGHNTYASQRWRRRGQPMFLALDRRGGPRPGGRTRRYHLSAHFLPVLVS
DENV2 CPE: protects cells from dengue virus 2 cytopathic effect; DENV2-infected cells, cytopathic effect rescue, plate reader; CPE inhibition, % at 9.99 µM; 350,000 compounds, 1.7% hits; AID 651640; in the data active = CPE inhibition above about 20%, passing the limit was not always enough; inconclusive = no clear call, values can overlap the other calls; tested in BHK-21 cells;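 also: 0% = median of neutral control wells and 100% = median of positive control wells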
SIRT5 inh: sirtuin-5 (human) deacylase inhibition; Purified SirT5, succinyl-peptide AMC, trypsin-coupled fluorescence; inhibition, % at 15 µM; 330,000 compounds, 1.1% hits; AID 652115; in the data active = inhibition above about 15%; inconclusive = no clear call, values can overlap the other calls
Target sequence (Q9NXA8 whole entry, looked up): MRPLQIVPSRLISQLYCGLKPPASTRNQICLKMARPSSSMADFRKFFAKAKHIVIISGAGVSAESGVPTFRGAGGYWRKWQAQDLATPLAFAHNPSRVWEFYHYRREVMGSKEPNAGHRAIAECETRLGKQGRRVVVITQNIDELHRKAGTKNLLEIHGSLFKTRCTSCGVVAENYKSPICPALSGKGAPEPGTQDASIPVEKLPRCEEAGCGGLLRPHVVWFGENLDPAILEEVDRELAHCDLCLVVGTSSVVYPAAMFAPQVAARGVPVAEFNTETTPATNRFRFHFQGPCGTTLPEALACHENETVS
FN deposition inh: fibronectin deposition inhibition | AH1F fibroblasts, Alexa488-fibronectin deposition fluorescence, overnight | inhibition, % at 12.6 µM | 350,000 compounds, 0.086% hits;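 active = mean inhibition across replicates of 30% or more, regardless of how many single replicates reach that level; inconclusive = mean under 30% yet at least half of replicates reach 30%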;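 also: positive control wells lacked labelled fibronectin entirely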
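material = AH1F fibroblast monolayer depositing Alexa488-labelled fibronectin into matrix | amount = 10000 AH1F cells/well | buffer or medium = DMEM plus 2% serum, read in PBS | incubation = 1 h cell adhesion before compound, then overnight fibronectin incubation | detection = fluorescence at 485 nm excitation, 525 nm emission | evaluation = percent inhibition as loss of matrix-bound fibronectin fluorescence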
XiGFP reactiv: activators of X-chromosome reactivation in mouse fibroblasts; 360,000 compounds, 0.055% hits; XiGFP mouse fibroblasts, % GFP-positive cells imaging, 3 d; cells co-treated with 5-aza-dC sensitizer; scaled so ellipticine positive control = 100%; activation, % at 7.58 µM;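 active = mean normalized replicate activation at least 10% and every replicate at or above 10%; inconclusive = only one of the two criteria met; inactive = mean below 10% and not all replicates reach 10%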;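 also: 0% = median of on-plate neutral control wells and 100% = ellipticine 6 µM median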
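Material: XiGFP fibroblasts, SV40-immortalized; Buffer or medium: DMEM containing 5-aza-dC; Compound dosing: single point; Times: 3 days compound exposure.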
ARNT-TACC3 inh: ARNT/TACC3 interaction disruption; inhibition, % at 9.99 µM; 390,000 compounds, 0.66% hits; AlphaScreen His-ARNT PAS-B/GST-TACC3 binding, luminescence; TACC3 fragment carries E629A point mutation; AID 623870; Q9Y6A5;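 active = mean inhibition of replicates at least 50% and at least half of replicates each reaching 50%; inconclusive = half or more replicates reach 50% but mean below 50%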;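 also: 0% = complete ARNT plus TACC3 wells and 100% = ARNT alone without TACC3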
Numbers without * were called inactive; ! = not active in a repeat. A selection: hits, their analogues and other compounds. The true share with any hit is near 3.8%.

Screening C[C@@H]1CCCCO[C@@H](CN(C)C(=O)C2CCCCC2)[C@H](C)CN([C@@H](C)CO)C(=O)c2cc(NC(=O)c3ccncc3)ccc2O1 returned FGF22 binding 0, DENV2 CPE -11, SIRT5 inh 17*, XiGFP reactiv 0 and ARNT-TACC3 inh -1.
For COCC(=O)Nc1ccc2c(c1)[C@H]1C[C@H](CC(=O)N3CCN(C)CC3)O[C@H](CO)[C@H]1O2 the results were FGF22 binding 0, DENV2 CPE -6, FN deposition inh -1, XiGFP reactiv 0 and ARNT-TACC3 inh -7.
Screening Cc1ccc(-n2c(C)c(C)c3c(NCCO)ncnc32)cc1 returned FGF22 binding -1, DENV2 CPE -6, SIRT5 inh 1, FN deposition inh 6, XiGFP reactiv 0 and ARNT-TACC3 inh 27*.
CC(=O)c1ccc(N2CCN(C(=O)CCCn3c(=O)[nH]c4ccccc4c3=O)CC2)cc1 was read as FGF22 binding 43*, DENV2 CPE 13, SIRT5 inh -1, FN deposition inh -5, XiGFP reactiv 0 and ARNT-TACC3 inh 4.
For C[C@@H]1CN([C@@H](C)CO)C(=O)c2cc(/C=C/c3ccccc3)cnc2O[C@@H]1CN(C)S(=O)(=O)c1ccc(F)cc1 the results were FGF22 binding 0, DENV2 CPE 4, SIRT5 inh 32*!, FN deposition inh 7, XiGFP reactiv 0 and ARNT-TACC3 inh 5.
C[C@@H]1CN([C@@H](C)CO)C(=O)Cc2cc(NS(C)(=O)=O)ccc2O[C@H]1CN(C)Cc1ccc(Oc2ccccc2)cc1 was read as FGF22 binding 0, DENV2 CPE 30*, SIRT5 inh 1, XiGFP reactiv 0 and ARNT-TACC3 inh 3.
COc1cccc(S(=O)(=O)N(C)C[C@@H]2Oc3cc(C4=CCCCC4)ccc3S(=O)(=O)N([C@H](C)CO)C[C@@H]2C)c1 was read as FGF22 binding 0, DENV2 CPE 2, SIRT5 inh 26* and ARNT-TACC3 inh 21.
`CC1(C)CC(NCCN2CCN(C3=CC(=C(C#N)C#N)CC(C)(C)C3)CC2)=CC(=C(C#N)C#N)C1` gave FGF22 binding 45*, DENV2 CPE 5, SIRT5 inh -4, FN deposition inh 5, XiGFP reactiv 0 and ARNT-TACC3 inh -8.
For O=C(CSC1=NS(=O)(=O)c2cc(F)ccc2N1)Nc1ccc(F)cc1 the results were FGF22 binding 1.7*, DENV2 CPE -7, SIRT5 inh -2, XiGFP reactiv 0 and ARNT-TACC3 inh -8.
Screening O=C(c1ccc2c(c1)OCO2)N1CC2(C1)[C@H](c1ccccc1)[C@@H](CO)N2C(=O)C1CCC1 returned FGF22 binding 0, DENV2 CPE 44*, SIRT5 inh 7 and XiGFP reactiv 0.
Screening C[C@H]1CN([C@@H](C)CO)C(=O)Cc2cc(NC(=O)Cc3ccccc3)ccc2O[C@H]1CN(C)CC1CCCCC1 returned FGF22 binding -1, DENV2 CPE -6, SIRT5 inh 11, XiGFP reactiv 0 and ARNT-TACC3 inh 37.
For O=C(C[C@@H]1C[C@@H]2c3cc(NC(=O)NC4CCCC4)ccc3O[C@@H]2[C@@H](CO)O1)NCc1ccc2c(c1)OCO2 the results were FGF22 binding 0, DENV2 CPE 2, XiGFP reactiv 0 and ARNT-TACC3 inh -7.
Screening COC(=O)c1c(NC(=O)CC2SC(N)=NC2=O)sc(C)c1C (stereo not given) returned FGF22 binding 44*, DENV2 CPE 15, SIRT5 inh 0, FN deposition inh 2 and XiGFP reactiv 0.
`CCOC(=O)N1CCN(S(=O)(=O)c2c(C)nc3sccn3c2=O)CC1` gave FGF22 binding 0, DENV2 CPE 4, SIRT5 inh 1, FN deposition inh 16, XiGFP reactiv 0 and ARNT-TACC3 inh -5.
`C[C@H](CO)N1C[C@H](C)[C@@H](CN(C)CC2CCCC2)Oc2cc(Br)ccc2S1(=O)=O` gave FGF22 binding 0, DENV2 CPE 15, SIRT5 inh 16*, FN deposition inh -8, XiGFP reactiv 0 and ARNT-TACC3 inh -3.
For CC(C)(C)c1nnc(N/N=C/c2ccccc2O)n(N)c1=O the results were FN deposition inh -6, XiGFP reactiv 1 and ARNT-TACC3 inh 60*.
Cc1c(N2C(=O)C(=O)/C(=C(/O)c3ccc(Br)cc3)C2c2cccnc2)c(=O)n(-c2ccccc2)n1C (stereo not given) was read as FGF22 binding 44*, DENV2 CPE -3, SIRT5 inh -1, FN deposition inh 0, XiGFP reactiv 0 and ARNT-TACC3 inh -1.
`C[C@@H]1CN([C@H](C)CO)C(=O)c2cc(C3=CCCC3)cnc2O[C@@H]1CN(C)C(=O)Nc1ccccc1` gave FGF22 binding 0, DENV2 CPE 34*, SIRT5 inh -9, XiGFP reactiv -1 and ARNT-TACC3 inh -3.
`CCC(=O)OCCNc1cc(Sc2nc3ccccc3s2)c2nonc2c1[N+](=O)[O-]` gave ARNT-TACC3 inh 9.
`C[C@@H]1CN([C@H](C)CO)S(=O)(=O)c2ccc(C#Cc3ccncc3)cc2O[C@@H]1CN(C)C` gave FGF22 binding -1, DENV2 CPE -1, SIRT5 inh -15, FN deposition inh -10, XiGFP reactiv -1 and ARNT-TACC3 inh -3.
`COc1ccc(-n2nnc3c(=O)n(CC(=O)N4CCCCC4)cnc32)cc1` gave FGF22 binding 0, DENV2 CPE -5, SIRT5 inh 15*, FN deposition inh 0, XiGFP reactiv 0 and ARNT-TACC3 inh -6.
`Cc1noc(C)c1NC(=O)N(C)C[C@@H]1OCCCC[C@@H](C)Oc2ccc(NC(=O)c3ccncc3)cc2C(=O)N([C@H](C)CO)C[C@H]1C` gave FGF22 binding 0, DENV2 CPE -6, SIRT5 inh -3, XiGFP reactiv -1 and ARNT-TACC3 inh -15.
For CCCNC(=O)N1CCC2(CC1)CN(Cc1ccccn1)[C@@H](CO)c1c2c2ccc(OC)cc2n1C the results were DENV2 CPE 71*, SIRT5 inh 1, FN deposition inh -14 and XiGFP reactiv 0.
CSc1ncccc1C(=O)Nc1nc2ccc(Oc3ccccc3)cc2s1 was read as FGF22 binding 43*, DENV2 CPE 2, SIRT5 inh -6, FN deposition inh 1, XiGFP reactiv 0 and ARNT-TACC3 inh 2.
